Measured values taken from ChEMBL document CHEMBL1140232, “Surprising alteration of antibacterial activity of 5"-modified neomycin against resistant bacteria” (2008).
Converted amounts (≈) assume the structure as drawn.

Experiments:
Escherichia coli [1] = experiment: Antibacterial activity against aminoglycoside-susceptible Escherichia coli ATCC 25922 after 12 to 18 hrs; format: functional
How it was run: (§1)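 Broth microdilution. Bacterial suspension adjusted with broth to absorbance 0.08–0.1 at 625 nm, diluted further in broth, and mixed in wells with 2-fold serial dilutions of compound. Plates incubated at 35°C for 12–18 h. MIC is the lowest concentration inhibiting growth; each determination repeated at least three times.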

Staphylococcus aureus [2] = experiment: Antibacterial activity against aminoglycoside-susceptible Staphylococcus aureus ATCC 25923 after 12 to 18 hrs; format: functional; how it was run: as §1
Escherichia coli [3] = experiment: Antibacterial activity against aminoglycoside-susceptible Escherichia coli TG1 after 12 to 18 hrs; format: functional; how it was run: as §1
Escherichia coli [4] = experiment: Antibacterial activity against Escherichia coli TG1 pSF815 plasmid encoded for AAC(6')/APH(2') after 12 to 18 hrs; format: functional; how it was run: as §1
Escherichia coli [5] = experiment: Antibacterial activity against Escherichia coli TG1 pTZ19U-3 plasmid encoded for APH(3')-1 after 12 to 18 hrs; format: functional; how it was run: as §1
Klebsiella pneumoniae [6] = experiment: Antibacterial activity against ampicillin-resistant and aminoglycosides-susceptible Klebsiella pneumoniae ATCC 13883 after 12 to 18 hrs; format: functional
How it was run: (§2)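 Broth microdilution MIC. Culture diluted with broth to an absorbance of 0.08–0.1 at 625 nm. 100 μL of this was diluted into 10 mL broth and dispensed into 96-well plates. Each well received 50 μL inoculum plus 50 μL of a 2-fold compound dilution series. Plates were incubated at 35°C for 12–18 h. MIC is the lowest concentration that inhibits growth, from at least three repeats.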

Klebsiella pneumoniae [7] = experiment: Antibacterial activity against multidrug-resistant Klebsiella pneumoniae ATCC 700603 isolate after 12 to 18 hrs; format: functional; how it was run: as §2
Staphylococcus aureus [8] = experiment: Antibacterial activity against methicillin-resistant Staphylococcus aureus ATCC 33591 after 12 to 18 hrs; format: functional; how it was run: as §2
Pseudomonas aeruginosa = experiment: Antibacterial activity against aminoglycosides-resistant Pseudomonas aeruginosa ATCC 27853 expressing APH(3')-2b after 12 to 18 hrs; format: functional; how it was run: as §2
Enterococcus faecalis [9] = experiment: Antibacterial activity against vancomycin-susceptible and aminoglycosides-resistant Enterococcus faecalis ATCC 29212 after 12 to 18 hrs; format: functional; how it was run: as §2
Enterococcus faecalis [10] = experiment: Antibacterial activity against vancomycin-resistant Enterococcus faecalis ATCC 51299 expressing vanB, ant(6)-1, aac(6')-aph(2') resistant gene after 12 to 18 hrs; format: functional; how it was run: as §2
Enterococcus [11] = experiment: Activity of Enterococcus APH(3')-3a
Enterococcus [12] = experiment: Ratio of kcat to Km of Enterococcus APH(3')-3a
Escherichia coli [13] = experiment: Antibacterial activity against Escherichia coli TG1 pET28a plasmid encoded for APH(3')-3a after 12 to 18 hrs; format: functional; how it was run: as §1

MIC (Escherichia coli [1]) [µg/mL] | MIC (Staphylococcus aureus [2]) [µg/mL] | MIC (Escherichia coli [3]) [µg/mL] | MIC (Escherichia coli [4]) [µg/mL] | MIC (Escherichia coli [5]) [µg/mL] | Km (Enterococcus [11]) [µM] | Vmax (Enterococcus [11]) [µmol/min/mg] | kcat (Enterococcus [11]) [s⁻¹] | kcat/Km (Enterococcus [12]) [×10⁴ /M/s] | MIC (Escherichia coli [13]) [µg/mL] | Compound | MIC (Klebsiella pneumoniae [6]) [µg/mL] | MIC (Klebsiella pneumoniae [7]) [µg/mL] | MIC (Staphylococcus aureus [8]) [µg/mL] | MIC (Pseudomonas aeruginosa) [µg/mL] | MIC (Enterococcus faecalis [9]) [µg/mL] | MIC (Enterococcus faecalis [10]) [µg/mL]
8 (≈ 10.7 µM) | 2 (≈ 2.67 µM) | 16 (≈ 21.4 µM) | 16 (≈ 21.4 µM) | ≥ 2000 | 150 | 0.54 | 0.27 | 0.18 | 125 (≈ 167 µM) | NC[C@@H]1O[C@H](O[C@H]2[C@@H](O)[C@H](O[C@@H]3[C@@H](O)[C@H](N)C[C@H](N)[C@H]3O[C@H]3O[C@H](CN)[C@@H](O)[C@H](O)[C@H]3N)O[C@@H]2Cn2cc(C3CCCCN3)nn2)[C@H](N)[C@@H](O)[C@@H]1O (stereo partly specified) |  |  |  |  |  | 
64 (≈ 89.7 µM) | 8 (≈ 11.2 µM) | 32 (≈ 44.8 µM) | 64 (≈ 89.7 µM) | ≥ 2000 | 53 | 0.86 | 0.43 | 0.81 | 250 (≈ 350 µM) | NC[C@@H]1O[C@H](O[C@H]2[C@@H](O)[C@H](O[C@@H]3[C@@H](O)[C@H](N)C[C@H](N)[C@H]3O[C@H]3O[C@H](CN)[C@@H](O)[C@H](O)[C@H]3N)O[C@@H]2CNC(=O)CCC(=O)O)[C@H](N)[C@@H](O)[C@@H]1O |  |  |  |  |  | 
16 (≈ 23.4 µM) | 1 (≈ 1.46 µM) | 16 (≈ 23.4 µM) | 16 (≈ 23.4 µM) | ≥ 2000 | 63 | 0.82 | 0.41 | 0.65 | 64 (≈ 93.5 µM) | C[C@@H](N)C(=O)NC[C@H]1O[C@@H](O[C@@H]2[C@@H](O)[C@H](N)C[C@H](N)[C@H]2O[C@H]2O[C@H](CN)[C@@H](O)[C@H](O)[C@H]2N)[C@H](O)[C@@H]1O[C@H]1O[C@@H](CN)[C@@H](O)[C@H](O)[C@H]1N |  |  |  |  |  | 
16 (≈ 22.5 µM) | 0.5 (≈ 0.703 µM) | 16 (≈ 22.5 µM) | 16 (≈ 22.5 µM) | ≥ 2000 | 80 | 0.63 | 0.32 | 0.4 | 64 (≈ 90 µM) | NC[C@@H]1O[C@H](O[C@H]2[C@@H](O)[C@H](O[C@@H]3[C@@H](O)[C@H](N)C[C@H](N)[C@H]3O[C@H]3O[C@H](CN)[C@@H](O)[C@H](O)[C@H]3N)O[C@@H]2CNC(=O)[C@@H]2CCCN2)[C@H](N)[C@@H](O)[C@@H]1O |  |  |  |  |  | 
16 (≈ 19.9 µM) | 4 (≈ 4.96 µM) | 16 (≈ 19.9 µM) | 32 (≈ 39.7 µM) | ≥ 2000 | 171 | 0.41 | 0.21 | 0.12 | 64 (≈ 79.4 µM) | NC[C@@H]1O[C@H](O[C@H]2[C@@H](O)[C@H](O[C@@H]3[C@@H](O)[C@H](N)C[C@H](N)[C@H]3O[C@H]3O[C@H](CN)[C@@H](O)[C@H](O)[C@H]3N)O[C@@H]2Cn2cc(CNC(=O)C3CCNCC3)nn2)[C@H](N)[C@@H](O)[C@@H]1O |  |  |  |  |  | 
8 (≈ 11.2 µM) | 1 (≈ 1.4 µM) | 16 (≈ 22.4 µM) | 16 (≈ 22.4 µM) | ≥ 2000 | 50 | 0.93 | 0.47 | 0.94 | 125 (≈ 175 µM) | NCC[C@H](O)C(=O)NC[C@H]1O[C@@H](O[C@@H]2[C@@H](O)[C@H](N)C[C@H](N)[C@H]2O[C@H]2O[C@H](CN)[C@@H](O)[C@H](O)[C@H]2N)[C@H](O)[C@@H]1O[C@H]1O[C@@H](CN)[C@@H](O)[C@H](O)[C@H]1N |  |  |  |  |  | 

Compound | MIC (Escherichia coli [1]) [µg/mL] | MIC (Staphylococcus aureus [2]) [µg/mL] | MIC (Escherichia coli [3]) [µg/mL] | MIC (Escherichia coli [4]) [µg/mL] | MIC (Escherichia coli [5]) [µg/mL] | Km (Enterococcus [11]) [µM] | Vmax (Enterococcus [11]) [µmol/min/mg] | kcat (Enterococcus [11]) [s⁻¹] | kcat/Km (Enterococcus [12]) [×10⁴ /M/s] | MIC (Escherichia coli [13]) [µg/mL] | MIC (Klebsiella pneumoniae [6]) [µg/mL] | MIC (Klebsiella pneumoniae [7]) [µg/mL] | MIC (Staphylococcus aureus [8]) [µg/mL] | MIC (Pseudomonas aeruginosa) [µg/mL] | MIC (Enterococcus faecalis [9]) [µg/mL] | MIC (Enterococcus faecalis [10]) [µg/mL]
NCC(=O)NCC(=O)NC[C@H]1O[C@@H](O[C@@H]2[C@@H](O)[C@H](N)C[C@H](N)[C@H]2O[C@H]2O[C@H](CN)[C@@H](O)[C@H](O)[C@H]2N)[C@H](O)[C@@H]1O[C@H]1O[C@@H](CN)[C@@H](O)[C@H](O)[C@H]1N | 16 (≈ 22 µM) | 2 (≈ 2.75 µM) | 16 (≈ 22 µM) | 16 (≈ 22 µM) | 125 (≈ 172 µM) |  |  |  |  |  | 4 (≈ 5.5 µM) | 8 (≈ 11 µM) | 32 (≈ 44 µM) | 16 (≈ 22 µM) | 64 (≈ 87.9 µM) | ≥ 250
